The source made the active and inactive calls. The calls are words filed in the database; no cut-off is given here.

The test system of assay [1] is Peritoneal macrophage. In words: Inhibition of Il-1beta production in LPS-stimulated C57BL/6 mouse peritoneal macrophages pre-incubated for 15 mins followed by ATP addition for 30 mins by ELISA method. In kind it is functional, tissue-based. Particulars: time 45.0 min. The gist of the method: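 Thioglycolate-elicited peritoneal macrophages from 6–8-week male C57BL/6 mice, 3 × 10⁵ cells/well. Primed 4 h with LPS 1 μg/mL (E. coli 026:B6), then serum-free DMEM with compound for 15 min, then ATP for 30 min. Supernatant IL-1β measured by ELISA, expressed as percent of ATP-only control. Triplicates from three mice.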
(In general: ELISA stands for enzyme-linked immunosorbent assay.)

Assay [2] addresses T1, P2X purinoceptor 7 (Homo sapiens) (UniProt Q99572).
T1 sequence (whole entry): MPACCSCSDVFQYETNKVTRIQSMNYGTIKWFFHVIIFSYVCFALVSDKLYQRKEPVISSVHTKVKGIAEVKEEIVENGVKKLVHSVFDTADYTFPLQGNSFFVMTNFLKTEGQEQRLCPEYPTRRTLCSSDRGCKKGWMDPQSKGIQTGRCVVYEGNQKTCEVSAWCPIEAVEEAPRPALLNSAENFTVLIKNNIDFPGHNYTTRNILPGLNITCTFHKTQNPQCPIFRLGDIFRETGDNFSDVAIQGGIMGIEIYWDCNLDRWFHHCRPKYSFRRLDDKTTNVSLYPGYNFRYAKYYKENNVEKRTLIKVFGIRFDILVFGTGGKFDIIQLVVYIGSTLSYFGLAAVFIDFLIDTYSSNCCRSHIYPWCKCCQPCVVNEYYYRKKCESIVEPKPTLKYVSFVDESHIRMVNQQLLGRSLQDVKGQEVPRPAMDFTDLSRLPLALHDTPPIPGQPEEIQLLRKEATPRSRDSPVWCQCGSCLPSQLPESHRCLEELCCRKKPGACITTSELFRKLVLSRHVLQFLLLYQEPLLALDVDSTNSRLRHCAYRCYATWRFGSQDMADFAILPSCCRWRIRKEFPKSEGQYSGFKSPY
The assay is described as follows: Antagonist activity at human P2X7 receptor expressed in Xenopus laevis oocytes assessed as reduction in ATP-induced channel currents at 100 uM by TEVC electrophysiology assay relative to control. It counts as cell-based. As to conditions: Oocyte, filed as antagonist. The method, boiled down:
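Oocytes injected with 50 nL His-tagged hP2X7 cRNA (0.5 mg/mL), kept 1–2 days at 16–18 °C. Recorded in low divalent-cation solution (90 mM NaCl, 0.5 mM CaCl₂, 5 mM HEPES) at −70 mV. ATP 300 μM for 2 s after 3 min static compound incubation. Current normalized to control amplitude. Triplicates from three oocytes, two frogs.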

Assay [3] has as its target T2, P2X purinoceptor 7 (Homo sapiens, UniProt Q99572).
T2 sequence (Q99572 whole entry): T1 sequence (whole entry)
The assay is described as follows: (§1) Antagonist activity at human P2X7 receptor expressed in HEK293 cells assessed as reduction in benzoyl-ATP-induced intracellular Ca2+ level by Fura-2 dye based fluorescence assay. It counts as cell-based. The method, boiled down:
(§2)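 hP2X7-HEK293 cells 24–48 h after seeding, loaded with Fura-2-AM 8 μM for 1 h, then washed in Mg²⁺-free Tyrode (2 mM CaCl₂, pH 7.4) for 15–30 min with compound present. Excitation 340/380 nm, emission 520 nm. Basal recording, then BzATP injected (100 μM final). [Ca²⁺]c from Grynkiewicz equation. Blockade as percent of BzATP peak in Tyrode-only wells; triplicates.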

The target of assay [4] is T1, P2X purinoceptor 7 (Homo sapiens). The assay is described as §1. In kind it is cell-based. Particulars: filed as antagonist. The gist of the method:
as §2

The target of assay [5] is T3, P2X purinoceptor 1 (Rattus norvegicus) (UniProt P47824).
T3 sequence (whole entry): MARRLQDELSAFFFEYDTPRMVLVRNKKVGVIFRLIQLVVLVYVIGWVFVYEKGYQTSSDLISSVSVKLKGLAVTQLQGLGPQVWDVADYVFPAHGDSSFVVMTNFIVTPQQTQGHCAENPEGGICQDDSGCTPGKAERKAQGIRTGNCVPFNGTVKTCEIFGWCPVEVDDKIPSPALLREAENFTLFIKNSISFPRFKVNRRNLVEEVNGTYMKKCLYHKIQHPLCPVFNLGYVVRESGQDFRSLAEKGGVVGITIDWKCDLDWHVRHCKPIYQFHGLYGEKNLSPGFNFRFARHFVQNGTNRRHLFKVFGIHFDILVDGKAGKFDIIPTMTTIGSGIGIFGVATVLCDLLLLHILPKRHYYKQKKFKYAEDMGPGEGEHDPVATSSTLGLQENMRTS
In words: Antagonist activity at rat P2X1 receptor expressed in Xenopus laevis oocytes assessed as reduction in ATP-induced channel currents at 100 uM by TEVC electrophysiology assay relative to control. It counts as cell-based. As to conditions: Oocyte. The method, boiled down:
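Two-electrode voltage clamp at −70 mV in low divalent-cation solution, oocytes incubated 1–2 days at 16–18 °C after 50 nL cRNA injection: rP2X1 and rP2X4 at 0.5 mg/mL, rP2X2 0.1 mg/mL, rP2X7 25 μg/mL. ATP 10 μM for rP2X1 and rP2X2, 30 μM for rP2X4 and rP2X7. Compound applied 3 min without perfusion. Currents normalized to control; three oocytes from two frogs.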

Broadly, the inhibition is the relative decrease from the control value, in per cent. By IC50 is commonly meant the concentration that gives 50% inhibition. For the compound `O=C(Cn1cnc2c(Cl)ncnc21)c1ccc(Cl)cc1Cl`, the figures for the inhibition result in assay [1], in assay [2] and in assay [4] were “Dose-dependent effect”, 47% and “Dose-dependent effect”, respectively. Also, the IC50 in assay [3] turned out to be 13.7 µM. In addition, the inhibition entry in assay [5] was “inactive”.

The values above are taken from ChEMBL document CHEMBL4706687, “Synthesis and Pharmacological Evaluation of Novel Non-nucleotide Purine Derivatives as P2X7 Antagonists for the Treatment of Neuroinflammation” (J Med Chem, 2021).
